# Article PMC4926610 (Journal of natural products, 2016)
# Entries after “also recorded” stand apart in the source; their conditions may differ.
# Legend:
# [1] = target: N-ethylmaleimide sensitive factor (NSF) (Homo sapiens, UniProt P46459); assay: Malachite green ATPase assay, NSF; type: biochemical
# [2] = target: p97 (wt-p97) (Homo sapiens, UniProt P55072); assay: Malachite green assay for p97 ATPase activity; type: biochemical
# Procedure, shortened: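 Hydrolysis started with 2.0 mM ATP at 37 °C. Aliquots taken at 2, 4, 6, 8 and 10 min were quenched in malachite green/ammonium molybdate/HCl/Tween 20 reagent. IC50 was taken from dose–response curves.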
# [3] = target: chaperonin GroEL (Escherichia coli, UniProt P0A6F5); assay: Malachite green ATPase assay, GroEL; type: biochemical
# [4] = system: HEK293 cells stably expressing Ub^G76 VGFP; assay: Ub^G76 VGFP ubiquitin fusion degradation; type: cell-based, human; settings: 10.0, 20.0 and 50.0 μM
# Procedure, shortened: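 Stable reporter HEK293 lines seeded at 2 × 10^6 cells in phenol-red free DMEM plus 10% FBS, grown 18 h at 37 °C under 5% CO2. Then treated with 10.0, 20.0 or 50.0 μM test compound (0.1% final DMSO). DMSO 0.1% negative control and MG132 10.0 μM positive control were included. GFP-positive cells counted by flow cytometry: 488 nm excitation, 530/30 emission, 10 000 events gated on FSC/SSC.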
# [5] = target: p97 (Homo sapiens, UniProt P55072); type: biochemical; settings: 100.0 μM compound, 1.0 μM p97, 6 h at 21 °C, then dialysis; Figure 6B
# Procedure, shortened: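 Dialysed into assay buffer, fresh buffer 3 times every 2 h. ATPase started with 2.0 mM ATP; aliquots every 10 min up to 1 h into malachite green, citrate-quenched, OD660 converted to phosphate via standard curve, plotted against time.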
# [6] = target: p97-C209A (Homo sapiens, UniProt P55072, C209A); assay: biochemical
# [7] = target: p97-cys0 (Homo sapiens, UniProt P55072); assay: Malachite green ATPase assay, cysteineless p97; type: biochemical; settings: Figure 6A
# [8] = target: type I AAA+ chaperone ClpX (Escherichia coli, UniProt P0A6H1); assay: Malachite green ATPase assay, ClpX; type: biochemical
# [9] = isolated from Rhodotorula glutinis T-110; cited from earlier work
# Sequence of p97 (P55072 whole entry): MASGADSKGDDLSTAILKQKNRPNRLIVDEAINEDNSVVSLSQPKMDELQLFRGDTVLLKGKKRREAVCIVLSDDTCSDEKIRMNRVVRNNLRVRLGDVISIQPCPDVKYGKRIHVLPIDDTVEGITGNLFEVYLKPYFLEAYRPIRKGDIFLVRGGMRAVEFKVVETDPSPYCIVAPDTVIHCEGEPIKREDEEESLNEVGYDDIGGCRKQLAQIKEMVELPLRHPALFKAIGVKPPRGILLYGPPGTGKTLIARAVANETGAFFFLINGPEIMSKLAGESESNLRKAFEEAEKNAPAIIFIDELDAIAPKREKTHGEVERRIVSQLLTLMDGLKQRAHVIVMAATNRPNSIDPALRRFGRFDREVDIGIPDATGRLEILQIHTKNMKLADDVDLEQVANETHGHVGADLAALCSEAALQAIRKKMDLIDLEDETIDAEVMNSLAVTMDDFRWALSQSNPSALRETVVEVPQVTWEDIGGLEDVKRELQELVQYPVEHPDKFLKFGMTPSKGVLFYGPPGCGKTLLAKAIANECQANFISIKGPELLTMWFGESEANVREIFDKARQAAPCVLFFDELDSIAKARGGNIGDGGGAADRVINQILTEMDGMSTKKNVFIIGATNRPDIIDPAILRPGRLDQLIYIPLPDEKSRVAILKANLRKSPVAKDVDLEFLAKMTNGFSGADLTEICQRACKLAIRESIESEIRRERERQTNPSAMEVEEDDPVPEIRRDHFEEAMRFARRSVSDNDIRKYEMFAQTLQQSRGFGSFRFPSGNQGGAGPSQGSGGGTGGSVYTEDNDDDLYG
# Sequence of p97 (wt-p97) (P55072 whole entry): as above
# Sequence of type I AAA+ chaperone ClpX (P0A6H1 whole entry): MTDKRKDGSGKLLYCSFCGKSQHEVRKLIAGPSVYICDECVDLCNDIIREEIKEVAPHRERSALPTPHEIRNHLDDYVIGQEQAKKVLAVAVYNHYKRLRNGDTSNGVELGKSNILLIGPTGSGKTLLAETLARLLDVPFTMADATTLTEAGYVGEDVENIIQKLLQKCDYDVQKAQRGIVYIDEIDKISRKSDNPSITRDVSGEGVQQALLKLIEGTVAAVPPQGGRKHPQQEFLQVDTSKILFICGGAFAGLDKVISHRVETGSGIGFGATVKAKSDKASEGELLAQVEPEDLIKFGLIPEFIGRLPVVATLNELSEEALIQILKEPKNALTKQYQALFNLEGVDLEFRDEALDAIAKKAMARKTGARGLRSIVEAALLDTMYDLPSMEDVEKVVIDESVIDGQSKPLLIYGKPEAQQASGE
# Sequence of p97-cys0 (P55072 2-806): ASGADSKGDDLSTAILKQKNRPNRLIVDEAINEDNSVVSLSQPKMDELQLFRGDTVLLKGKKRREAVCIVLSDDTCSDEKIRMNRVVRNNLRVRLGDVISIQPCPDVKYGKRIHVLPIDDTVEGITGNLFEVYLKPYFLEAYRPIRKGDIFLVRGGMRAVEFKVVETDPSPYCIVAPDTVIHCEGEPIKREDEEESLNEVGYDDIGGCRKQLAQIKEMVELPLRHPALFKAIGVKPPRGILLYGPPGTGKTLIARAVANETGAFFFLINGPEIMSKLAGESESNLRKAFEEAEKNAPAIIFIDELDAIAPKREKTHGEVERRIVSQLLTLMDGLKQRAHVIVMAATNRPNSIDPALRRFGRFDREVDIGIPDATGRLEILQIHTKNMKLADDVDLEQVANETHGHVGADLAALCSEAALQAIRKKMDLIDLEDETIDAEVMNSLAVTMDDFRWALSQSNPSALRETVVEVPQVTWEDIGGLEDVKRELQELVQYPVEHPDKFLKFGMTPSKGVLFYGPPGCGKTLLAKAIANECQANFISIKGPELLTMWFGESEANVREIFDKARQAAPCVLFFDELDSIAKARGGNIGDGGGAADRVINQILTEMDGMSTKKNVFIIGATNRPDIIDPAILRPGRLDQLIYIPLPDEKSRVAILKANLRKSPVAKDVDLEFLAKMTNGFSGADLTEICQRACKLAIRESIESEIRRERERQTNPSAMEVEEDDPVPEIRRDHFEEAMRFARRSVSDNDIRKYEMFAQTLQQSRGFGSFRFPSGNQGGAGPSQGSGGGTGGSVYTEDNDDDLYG
# Sequence of N-ethylmaleimide sensitive factor (NSF) (P46459 whole entry, species assumed): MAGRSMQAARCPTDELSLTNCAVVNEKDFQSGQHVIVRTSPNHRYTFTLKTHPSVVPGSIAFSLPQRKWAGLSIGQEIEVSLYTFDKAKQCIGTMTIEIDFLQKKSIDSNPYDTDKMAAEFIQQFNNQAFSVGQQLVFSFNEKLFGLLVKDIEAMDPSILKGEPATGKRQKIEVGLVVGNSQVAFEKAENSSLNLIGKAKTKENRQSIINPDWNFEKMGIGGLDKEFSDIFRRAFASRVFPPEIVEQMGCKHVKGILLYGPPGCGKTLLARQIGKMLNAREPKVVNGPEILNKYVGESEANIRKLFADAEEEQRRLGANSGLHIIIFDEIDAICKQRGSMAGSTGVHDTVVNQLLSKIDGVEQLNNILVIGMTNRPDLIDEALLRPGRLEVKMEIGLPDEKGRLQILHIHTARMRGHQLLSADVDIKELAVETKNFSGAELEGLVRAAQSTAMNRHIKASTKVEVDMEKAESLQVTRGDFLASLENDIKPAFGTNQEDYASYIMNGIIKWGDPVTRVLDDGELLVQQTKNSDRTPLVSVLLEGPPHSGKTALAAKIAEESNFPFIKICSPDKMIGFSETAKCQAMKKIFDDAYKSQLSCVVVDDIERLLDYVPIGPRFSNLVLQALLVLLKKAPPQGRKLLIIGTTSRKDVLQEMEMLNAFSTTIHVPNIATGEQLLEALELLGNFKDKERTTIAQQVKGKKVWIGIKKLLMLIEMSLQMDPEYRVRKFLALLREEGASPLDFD
# Sequence of chaperonin GroEL (P0A6F5 whole entry, the tested form may be a part): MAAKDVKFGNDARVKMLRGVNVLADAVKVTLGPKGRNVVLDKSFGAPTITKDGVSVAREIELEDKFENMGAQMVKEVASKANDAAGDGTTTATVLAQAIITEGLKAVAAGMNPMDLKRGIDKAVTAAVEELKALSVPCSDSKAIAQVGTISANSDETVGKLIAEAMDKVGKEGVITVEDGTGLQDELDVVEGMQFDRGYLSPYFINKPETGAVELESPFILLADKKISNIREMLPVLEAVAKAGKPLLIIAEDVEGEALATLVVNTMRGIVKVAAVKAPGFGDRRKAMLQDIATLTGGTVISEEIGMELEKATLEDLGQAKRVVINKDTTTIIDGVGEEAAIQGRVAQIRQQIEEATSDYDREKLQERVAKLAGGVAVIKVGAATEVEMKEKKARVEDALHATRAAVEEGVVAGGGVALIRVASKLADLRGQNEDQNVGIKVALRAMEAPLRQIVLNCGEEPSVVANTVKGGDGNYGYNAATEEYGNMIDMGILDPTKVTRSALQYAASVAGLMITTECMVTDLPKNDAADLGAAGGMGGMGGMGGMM
# Sequence of p97-C209A (P55072 whole entry C209A): as the sequence (P55072 whole entry) above, with C209A counted along it
smiles,measurement,setting,value
"C=C1OC(=O)C2(C1=O)[C@H](/C=C/C=C/CCC)C=C[C@@H](O)[C@@H]2O (mixture of isomers) [compound 2, oxaspirol B]",IC50,[1],> 200 µM
same,effect of ATP concentration on IC50 of p97 inhibition,[2]; data not shown,no effect
same,p97 ATPase inhibitory activity (in words),[2]; malachite green-based ATPase assay,moderate; also recorded: showed activity
same,IC50,[3],> 200 µM
same,rescue of Ub^G76 VGFP reporter (number of GFP positive cells by FACS),[4],dose-dependent inhibition of GFP fluorescence loss; also recorded: rescued in the presence of 2 in a dose-dependent manner
same,inhibition of p97 ATPase after extensive dialysis (reversibility),[5],No inhibition of p97 was evident after extensive dialysis; also recorded: p97 ATPase activity is restored
same,IC50,[6],18 ± 4.7 µM
same,activity against cysteine-less p97 variant Cys0 (in words),[7],no activity
same,IC50,[8],> 200 µM
"CCCC=CC=C[C@@H]1C=C[C@@H](O)[C@H](O)[C@]12C(=O)OC(C)[C@@H]2O (stereo partly drawn) [compound 1, (4R,5R,6R,9R,10R)-6-(hepta-1,3-dien)yl-4,9,10-trihydroxy-3-methyl-2-oxaspiro[4,5]dec-7-en-1-one]",antibacterial activity (in words),[9],weakly active
"C=C1OC(=O)[C@@]2(C1=O)[C@H](/C=C/C=C/CCC)C=C[C@@H](OC(C)=O)[C@@H]2OC(C)=O (single isomer, unassigned; isomer 5b) [5b, 9,10-Diacetyloxaspirol B Isomer 5b]",IC50,[2],> 200 µM
"C=C1OC(=O)[C@]2(C1=O)[C@H](/C=C/C=C/CCC)C=C[C@@H](OC(C)=O)[C@@H]2OC(C)=O (single isomer, unassigned; isomer 5a) [5a, 9,10-Diacetyloxaspirol B Isomer 5a]",IC50,[2],> 200 µM
"C[C@H]1CCC/C=C/C(=O)c2c(O)cc(O)cc2CC(=O)O1 [dehydrocurvularin, reference compound]",inhibition of p97 ATPase after extensive dialysis (reversibility),[5],continued inhibition even after extensive dialysis
